Test results: the EternaBench riboswitch data

Tested on: MS2 coat protein
Assay: apparent Kd, MS2 coat protein; higher = weaker binding; RNA-MaP array; FMN 200 µM where present
Summary of the method: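 In 100 mM Tris-HCl pH 7.5, 80 mM KCl, 4 mM MgCl2, BSA, DTT, yeast tRNA and Tween-20, SNAP-549-labelled MS2 coat protein was titrated from 0.7 or 1.5 nM, doubling to 3 µM, over designs transcribed by stalled E. coli RNA polymerase on Illumina sequencing-chip clusters. This was done first without ligand, then with ligand held constant. After green signal was normalised to red-channel RNA signal and control-cluster median Fmax, the apparent Kd was taken as the median of filtered per-cluster binding-curve fits.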

[1] = designed as: OFF switch for flavin mononucleotide, no ligand
[2] = ligand present: flavin mononucleotide, designed as: OFF switch for flavin mononucleotide
[3] = designed as: ON switch for flavin mononucleotide, no ligand
[4] = ligand present: flavin mononucleotide, designed as: ON switch for flavin mononucleotide

Row | Sequence | apparent Kd [1] [nM] | apparent Kd [2] [nM] | apparent Kd [3] [nM] | apparent Kd [4] [nM]
1 | GCCUUAUCUGUCAGGAUAUACAUUUUUUUUUUUUUGUAGAAGGGACAUGAGGAUCACCCAUGUACAUUACAUUG | 42.4 | 42.9 | – | –
2 | UACGACUUCGUAGGAUAUGUAUUUCAUUUCUACAUGAGGAUCACCCAUGUUUGCAUUUUUUUUUGACAGAAGGACGUAAUCGUA | – | – | 15.4 | 10.5
3 | UUAGCAACAUGAGGAUCACCCAUGUAGGAUAUCGCUAUUGUAAUCAUGAAACAUGAUUACAAUAGCGAGAAGGACAUAUGCUAU | 10.1 | 11.7 | – | –
4 | CCCAAACUUGGGCUUGGUGGUGCAUAGGAUAUGCUUGAACAUGAGGAUCACCCAUGUACAACUGUGCAGAAGGGUGCAGGGCAA | – | – | 40.9 | 18.6
5 | UUAUGUCGCGUAGGAUAUCAUUAGAGUUGUAAUUUAAUUGUAAUUUCGAUAUGAGAAGGACGUACACAUGAGGAUCACCCAUGU | 17.2 | 15.3 | – | –
6 | GGCAAUAUGUAGGAUAUCGUAUCGGAAACGAUACGAGAAGGGCAAACAUGAGGAUCACCCAUGUUCCUUAAGCC | 15 | 17.4 | – | –
7 | UGGUACUAGGGAGGAUAUGGGAAGAUACAUGAGGAUCACCCAUGUUUAAGAAUGACGAGAGGCAACUAGAAGGCCCUAGUACCU | – | – | 328 | 25.9
8 | GGCGGUCGGGAGGAUAUUCGGGCUGUUUGGCUUGGAGAAGGCUCGACAUGAGGAUCACCCAUGUUAGUGUUCUU | 73.9 | 506 | – | –
9 | GUCAUCGCAUGAGGAUAUGCUCGGGUUUCCCGAGCAGAAGGCAUGUCAUAAGACAUGAGGAUCACCCAUGUAGUUAAGAUUGUA | – | – | 192 | 12.5
10 | AAAAAGGCAGGAUAUACGAGUCAAAGAAAAGACAAAAAGGGACAUGAGGAUCACCCAUGUAGAAGGGCCAAAAA | 36.9 | 227 | – | –
11 | CAGGUAGACUGAGGAUAUACACUAAACAGCUAGUCUAUCUAGCUGCUCACAUGAGGAUCACCCAUGUAGAAGGCAGUCUGCCUG | 17.2 | 39.3 | – | –
12 | GGCGGGCGAAACAUGAGGAUCACCCAUGUGUUAUAAUUAAUAUAGGAUAUGUUUAUACUUUUUGGGCAGAAGGAUGCGCCUGCC | – | – | 97.8 | 67.5
13 | CUUAUGUAAGGAUAUCAGUAGUAAAAAAAUAAAAUUACUACUGAGAAGGUACAUGAGGAUCACCCAUGUAUCAA | 27.6 | 30.4 | – | –
14 | AAUUUACAUGAGGAUCACCCAUGUCAGGAUAUGGUUUUAUUUUUUUCUUUUCUUGAUUCCAGAAGGGACAGCUA | 127 | 68.3 | – | –
15 | ACAUUUAUAUCAGGAUAUACAAUACAAUGAUUAGUAGAAGGGAUUAAUACAUGAGGAUCACCCAUGUCAUGUGUCAUAAUAACC | 25.8 | 19.6 | – | –
16 | UAUAUGUCAGGAUAUUAGUUGUGGACGAAUUUCACUUCUGCUGAGAAGGGACAUGAGGAUCACCCAUGUUCCUC | 15.4 | 16 | – | –
17 | GUAAAUCAUGUAGGAUAUGCAUGGCGAAGCUACGCAGAAGGACAUGAGGAUCACCCAUGUUAUAGCUACCCGUUACGGUGGCAA | 100 | 236 | – | –
18 | AACGAGGCAGGAUAUACAUGAGGAUCACCCAUGUGCUUGCAUGGCGUGGGAAGUCAACGUAGAAGGGCCAUGCC | 75.7 | 89.4 | – | –
19 | GUCGUGUUAGGAUAUGGCAACGGCUAGGAAACUAGUUGUUGUUAGAAGGAACAUGAGGAUCACCCAUGUAUGAC | 34.3 | 84.3 | – | –
20 | AGCUACGUUUCGUAGCAGCUAGGUGAGGAUAUUAAAAUUUUCACAUGAGGAUCACCCAUGUAUGUGAAGAAGGCGCCUAGAAAG | – | – | 53.7 | 7.76
21 | GCAGUAAAUAAAUGCACAUGAGGAUCACCCAUGUGGGAGGCACAGGAUAUCGUAUCAUAGUGGUACGAGAAGGGUGAUAAUCUC | – | – | 425 | 84.4
22 | ACGAAACAUGAGGAUCACCCAUGUGAGGAUAUGUAAAUACUAGACAAAUAACAGAAAAACAGAAGGCACUCAGA | 24.3 | 22 | – | –
23 | CUCCUGCAAGGAUAUACAUAGUGACGUCUGUUUAAUCUUAAACAUGAGGAUCACCCAUGUAGAAGGUGCGUCAC | 16.7 | 18.1 | – | –
24 | UGAUAGGACAGAGGAUAUACAGAUAGGAUCUACUAUCAAACAAUCCUGACAUGAGGAUCACCCAUGUAGAAGGCUGUCCUAUCU | 22.5 | 86.5 | – | –
25 | GGUACCUUCACAGGAUAUGCUAUCCUUUGGGUAGCAGAAGGGUGAUAACAUGAGGAUCACCCAUGUGGUACCGGGCGUGAGCCC | – | – | 1180 | 109
26 | GUCAGCUCGUGAGGAUAUACAUGAUAGAUCGAUUAAUUAAUUAAUUUAACAUGAGGAUCACCCAUGUAGAAGGCACGAGCUGAU | 57.2 | 46.6 | – | –
27 | UUAUUUUUACAGAAGGUUUAAUAAUAUGUAUGAGAAGGAUAUGUAACAUGAGGAUCACCCAUGUUUCGUCUAUAUGAGGAUCAU | 6.77 | 7.22 | – | –
28 | AACUAAGAAUUAAUGGUGACUGACAGAAGGCAAUAGAAUGAGACCGACAUGAGGAUCACCCAUGUUGAGGAUAUGUCUUGCUAC | 6.59 | 7.2 | – | –

Row | Sequence | apparent Kd [1] [nM] | apparent Kd [2] [nM] | apparent Kd [3] [nM] | apparent Kd [4] [nM]
29 | AUCCGGAGGGAGAAGGGCUAGGAGGUCCAGCUUAUGUGUGUUGCAACAUGAGGAUCACCCAUGUAGCAGGAUAUCCCUUGUAUA | 51.2 | 214 | – | –
30 | GUAGCUAUCGGAGGAUAUUCAUACGGGAAACGGACAUGAGGAUCACCCAUGUGGCGAAAGCCUUGGGAGAAGGCCGAUAGCUAC | – | – | 37.4 | 8.89
31 | UUGUACAUAGGAUAUAGUUGUUUGUACAUGAGGAUCACCCAUGUUAUGUAUCUUUUGCUUCUAGAAGGAUGUUCUU | 38.7 | 27.7 | – | –
32 | UGGCUGAGUCGAGGAUAUGAUCUUCAUAUAUAUACAUGAGGAUCACCCAUGUAUAAUUACAUGGAUCAGAAGGCGACUCAGCCA | – | – | 31.6 | 11.5
33 | GUCGUUUAUGUAGGAUAUGCGAGGCGAGCCUAAGCAGAAGGACAUGAGGAUCACCCAUGUAUUGCGGUCUGCGUUCAGAUCGCU | 45 | 174 | – | –
34 | GUGCUAUGAGGAUAUACGUUGGUGGGCAUCUGUGUGCUCCUACAUGAGGAUCACCCAUGUAGAAGGCAUGUCAC | 12.4 | 21.9 | – | –
35 | UGUCGGAGCACAGGAUAUUACAUGAGGAUCACCCAUGUAUGAACCAAUAGCUGGAAACAGCAAUGUAAGAAGGCUGCUCCGACA | 5.6 | 5.71 | – | –
36 | AGUUGGGUCACAGGAUAUGCGCCGGCAUGCGAAGCAGAAGGGUGACGAGGUUGGGAACAUGAGGAUCACCCAUGUAUCGCAUAA | – | – | 319 | 36.5
37 | GGGUAAAUCGGAGGAUAUCAUGUAAAUACAUGAGGAUCACCCAUGUCGAUGGAGACAUCGGAGAUUGAGAAGGCCGAUGUACCG | – | – | 175 | 9.42
38 | GUAGCUAGUACAGGAUAUUAGUGUGUGUAAUAUUGAGAAGGGUACAUGAGGAUCACCCAUGUGAUCAAUCACUGUUAAGGUUGC | 80.4 | 64 | – | –
39 | CCUUUGUCAGGAUAUCAGUACAGGUCGAGUUUAGACCUGUUUGAGAAGGGACAUGAGGAUCACCCAUGUAAAAC | 125 | 161 | – | –
40 | GUCUCGUGAGGAUAUGACGCUACUUUUUUGUUUUAGUAGAGUCAGAAGGCACAUGAGGAUCACCCAUGUGAUUC | 78.6 | 48.7 | – | –
41 | UAGAUGGGAGGAUAUGCGUAGAUACGGAUUCGUGUGGUGCUACAUGAGGAUCACCCAUGUAGAAGGCCCGUCUU | 12.8 | 18.6 | – | –
42 | ACAUACAUUCGAGGAUAUCGGUGAUAAAUUUUACGAGAAGGCGAUUUACGGCAUAAUGCUGUAGACAUGAGGAUCACCCAUGUA | – | – | 71.5 | 39.2
43 | GCAUGCUCCGAGGAUAUCGAAGCUAAUUAUGCACGAGAAGGCGGAACAUGAGGAUCACCCAUGUGAUGCCUAAA | – | 29.4 | – | –
44 | UUUAAUAUUAUAGGAUAUGGAUACGAUACGUAUCCAGAAGGGUGAUUAAACUAUAAUCUAUACAUGAGGAUCACCCAUGUUUAU | – | – | 212 | 44.7
45 | GUAGAGUAAGGAUAUCAAGAAUAGGAUAGAAUGGUUAGAAUUGAGAAGGUACAUGAGGAUCACCCAUGUAAUGU | 20.9 | 21 | – | –
46 | ACACAUGAGGAUCACCCAUGUACGCGCUGACAGGAGGUCUCACAGGAUAUAUGUAGUGAUGCUACAUAGAAGGGUGAUACCGCG | – | – | 67.5 | 16.2
47 | UGUCGGAGCAGAGGAUAUUACAUGAGGAUCACCCAUGUAUGAACCAAUAGCUGGAAACAGCAAUGUAAGAAGGCUGCUUCGACA | 12.4 | 145 | – | –
48 | UAAUAAUAAUAAUAGCAGUUUACAUGAGGAUCACCCAUGUAUAAGGAUAUCGUCAGGAAUACUGACGAGAAGGUAUACAUCUGC | 20.3 | 33.6 | – | –
49 | ACAUGCAAGUAGAAGGACGGAUAUUUUGAUAACGUAGGAUAUACAGAAUCAUAUCCACAUGAUAACAUGAGGAUCACCCAUGUA | 11.8 | 12.4 | – | –
50 | AUCCCGCGAGGAUAUACAUGAGGAUCACCCAUGUAGGUUCUGGAUGGGCGAAAUUUGUGUAGAAGGCGCACCAA | 33.4 | 26.1 | – | –
51 | GAACUGAAGCUUAGCUUUAGUCGUACAUGAGGAUCACCCAUGUAGGAUAUGGUAGGCAUAGCUUACUAGAAGGAUAGAGUGAUC | 198 | 69.6 | – | –
52 | CUCACGUUAGUAGGAUAUCCGACAUGAGGAUCACCCAUGUCACUACGCCUCUAGGGAAGGUGUAAGGAGAAGGGCUGAUAAAUA | – | – | 174 | 98
53 | GAGUAGUUGAAAGGAUAUGCAUUGUUAUAGAAUGCAGAAGGUUCUAACAUGAGGAUCACCCAUGUAGGACUAUUCCUGUGUAUC | – | – | 12.1 | 9.82
54 | UUUACAUGAGGAUCACCCAUGUCUGUCACCCAUGUGUGCAAUCAGGAUAUGAUCUCAAGAAUGAAUUAGAAGGGAUAACAUGAG | – | – | 182 | 194
55 | CGCAUGGAGGGAGGAUAUGACAUGAGGAUCACCCAUGUAAAGGAUCCGACGUCAGAAGGCCCUAAGAAUUUACACAUUCUCUUA | 119 | 26.7 | – | –
